From ChEMBL document CHEMBL5096186, “Design, Synthesis, and Biological Evaluation of Novel Pyrimido[4,5-b]indole Derivatives Against Gram-Negative Multidrug-Resistant Pathogens” (J Med Chem, 2021) come the findings set out here.

The test system of data set [1] is Escherichia coli. As to the kind of experiment: Antibacterial activity against Escherichia coli ATCC 35218 strains 15 1 to 3 assessed as reduction in bacterial growth incubated for 18 to 20 hrs by CLSI based microdilution method. The format is functional. The conditions noted are these: time 18-20 hrs. The essentials: (§1)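 CLSI broth microdilution. Compounds in DMSO (levofloxacin and meropenem in water), serial twofold dilutions in broth, 64 to 0.008 μg/mL. […] Results reported as MIC ranges across strains.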
A general note: In broth dilution the organism is exposed to a series of concentrations in liquid medium.

The subject of data set [2] is Escherichia coli. Briefly: Antibacterial activity against ESBL-producing Escherichia coli ATCC 35218 strains 15 1 to 3 assessed as reduction in bacterial growth incubated for 18 to 20 hrs by CLSI based microdilution method. Format: functional. The conditions noted are these: time 18-20 hrs. The essentials:
as §1

Data set [3] deals with Staphylococcus epidermidis. Briefly: Antibacterial activity against methicillin-sensitive Staphylococcus epidermidis strains 15 1 to 4 assessed as reduction in bacterial growth incubated for 18 to 20 hrs by CLSI based microdilution method. The format is functional. Particulars: time 18-20 hrs. The method in brief:
(§2)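 Broth microdilution per CLSI. Compounds dissolved in DMSO (levofloxacin and meropenem in water) as 64 μg/mL stock, then serial twofold dilutions in broth giving 64 to 0.008 μg/mL. […] Clinical isolates tested as several strains per group; racemic GP-1 served as positive control; values given as MIC ranges.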

Data set [4] addresses Voltage-gated inwardly rectifying potassium channel KCNH2 (Homo sapiens, UniProt Q12809). As to the kind of experiment: Inhibition of hERG potassium channel assessed as […] at -80 mV holding potential incubated for 120 seconds by whole cell-automated voltage clamp analysis assay. The format is toxicity. The method in brief: (§3)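 Automated whole-cell patch clamp, holding potential −80 mV. Voltage protocol applied every 20 s. Baseline set with external solution containing 0.1% DMSO and stabilised 3 min. Compound applied until steady state, at least 3 min, then washout. Maximum tested concentration 40 μM, or 3 μM for cisapride as positive control.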
A general note: The hERG channel carries a current that helps repolarise heart muscle cells.

Data set [5] has as its system Staphylococcus aureus. Briefly: Antibacterial activity against methicillin-sensitive Staphylococcus aureus strains 15 1 to 4 assessed as reduction in bacterial growth incubated for 18 to 20 hrs by CLSI based microdilution method. Format: functional. The conditions noted are these: time 18-20 hrs. The essentials: as §2
Data set [6] has as its system Pseudomonas aeruginosa. As to the kind of experiment: Antibacterial activity against multidrug resistant Pseudomonas aeruginosa strains 15 1 to 3 assessed as reduction in bacterial growth incubated for 18 to 20 hrs by CLSI based microdilution method. The format is functional. The conditions noted are these: time 18-20 hrs. The essentials:
as §2

In data set [7] the target is hERG (KCNH2) potassium channel (Homo sapiens, UniProt Q12809). Briefly: Inhibition of hERG potassium channel assessed as maximum inhibition rate at 40 uM at -80 mV holding potential incubated for 120 seconds by whole cell-automated voltage clamp analysis assay relative to control. Particulars: time 120 sec. The format is toxicity. The method in brief:
as §3

Data set [8] relates to Staphylococcus aureus. Briefly: Antibacterial activity against methicillin-resistant Staphylococcus aureus strains 15 1 to 4 assessed as reduction in bacterial growth incubated for 18 to 20 hrs by CLSI based microdilution method. Format: functional. Particulars: time 18-20 hrs. The essentials:
as §2

In data set [9] the test system is Klebsiella pneumoniae. Briefly: Antibacterial activity agains wild type Klebsiella pneumoniae ATCC BAA-2470 assessed as reduction in bacterial growth incubated for 18 to 20 hrs by CLSI based microdilution method. Format: functional. Particulars: time 18-20 hrs. The method in brief:
as §2

For data set [10], the system named is Acinetobacter baumannii. Briefly: Antibacterial activity against wild type Acinetobacter baumannii NCTC 13304 assessed as reduction in bacterial growth incubated for 18 to 20 hrs by CLSI based microdilution method. Format: functional. Particulars: time 18-20 hrs. The method in brief:
as §2

Data set [11] has as its system Escherichia coli. As to the kind of experiment: Antibacterial activity against multidrug resistant wild type Escherichia coli ATCC BAA-2340 assessed as reduction in bacterial growth incubated for 18 to 20 hrs by CLSI based microdilution method. The format is functional. The conditions noted are these: time 18-20 hrs. The essentials:
as §2

The test system of data set [12] is Klebsiella pneumoniae. Briefly: Antibacterial activity against KPC2-producing multidrug resistant Klebsiella pneumoniae assessed as reduction in bacterial growth incubated for 18 to 20 hrs by CLSI based microdilution method. The format is functional. The conditions noted are these: time 18-20 hrs. The method in brief: as §2
Data set [13] deals with Acinetobacter baumannii. As to the kind of experiment: Antibacterial activity agains OXA23-producing multidrug resistant Acinetobacter baumannii assessed as reduction in bacterial growth incubated for 18 to 20 hrs by CLSI based microdilution method. Format: functional. The conditions noted are these: time 18-20 hrs. The essentials: as §2
Data set [14] has as its system Escherichia coli. As to the kind of experiment: Antibacterial activity against multidrug resistant wild type Escherichia coli NCTC 13353 assessed as reduction in bacterial growth incubated for 18 to 20 hrs by CLSI based microdilution method. Format: functional. The conditions noted are these: time 18-20 hrs. The essentials: as §2
Data set [15] concerns Pseudomonas aeruginosa. Briefly: Antibacterial activity against wild type Pseudomonas aeruginosa ATCC 27853 assessed as reduction in bacterial growth incubated for 18 to 20 hrs by CLSI based microdilution method. Format: functional. The conditions noted are these: time 18-20 hrs. The method in brief:
as §1

Data set [16] has as its system Escherichia coli. As to the kind of experiment: Antibacterial activity against ESBL-producing multidrug resistant Escherichia coli assessed as reduction in bacterial growth incubated for 18 to 20 hrs by CLSI based microdilution method. The format is functional. Particulars: time 18-20 hrs. The essentials:
as §2

Data set [17] has as its system Klebsiella pneumoniae. As to the kind of experiment: Antibacterial activity agains wild type Klebsiella pneumoniae ATCC BAA-1705 assessed as reduction in bacterial growth incubated for 18 to 20 hrs by CLSI based microdilution method. Format: functional. The conditions noted are these: time 18-20 hrs. The method in brief: as §1
The test system of data set [18] is Pseudomonas aeruginosa. As to the kind of experiment: Antibacterial activity against IMP4-producing multidrug resistant Pseudomonas aeruginosa assessed as reduction in bacterial growth incubated for 18 to 20 hrs by CLSI based microdilution method. Format: functional. The conditions noted are these: time 18-20 hrs. The method in brief:
as §2

Values after ≈ are worked out from the molar mass of the structure shown.

By MIC is commonly meant the least concentration at which growth counts as inhibited. One may read the IC50 as the midpoint of a concentration-inhibition curve. A word on the inhibition: it is the change of the read-out against control, counted positive when it falls.

hERG (KCNH2) potassium channel, sequence (Q12809 whole entry): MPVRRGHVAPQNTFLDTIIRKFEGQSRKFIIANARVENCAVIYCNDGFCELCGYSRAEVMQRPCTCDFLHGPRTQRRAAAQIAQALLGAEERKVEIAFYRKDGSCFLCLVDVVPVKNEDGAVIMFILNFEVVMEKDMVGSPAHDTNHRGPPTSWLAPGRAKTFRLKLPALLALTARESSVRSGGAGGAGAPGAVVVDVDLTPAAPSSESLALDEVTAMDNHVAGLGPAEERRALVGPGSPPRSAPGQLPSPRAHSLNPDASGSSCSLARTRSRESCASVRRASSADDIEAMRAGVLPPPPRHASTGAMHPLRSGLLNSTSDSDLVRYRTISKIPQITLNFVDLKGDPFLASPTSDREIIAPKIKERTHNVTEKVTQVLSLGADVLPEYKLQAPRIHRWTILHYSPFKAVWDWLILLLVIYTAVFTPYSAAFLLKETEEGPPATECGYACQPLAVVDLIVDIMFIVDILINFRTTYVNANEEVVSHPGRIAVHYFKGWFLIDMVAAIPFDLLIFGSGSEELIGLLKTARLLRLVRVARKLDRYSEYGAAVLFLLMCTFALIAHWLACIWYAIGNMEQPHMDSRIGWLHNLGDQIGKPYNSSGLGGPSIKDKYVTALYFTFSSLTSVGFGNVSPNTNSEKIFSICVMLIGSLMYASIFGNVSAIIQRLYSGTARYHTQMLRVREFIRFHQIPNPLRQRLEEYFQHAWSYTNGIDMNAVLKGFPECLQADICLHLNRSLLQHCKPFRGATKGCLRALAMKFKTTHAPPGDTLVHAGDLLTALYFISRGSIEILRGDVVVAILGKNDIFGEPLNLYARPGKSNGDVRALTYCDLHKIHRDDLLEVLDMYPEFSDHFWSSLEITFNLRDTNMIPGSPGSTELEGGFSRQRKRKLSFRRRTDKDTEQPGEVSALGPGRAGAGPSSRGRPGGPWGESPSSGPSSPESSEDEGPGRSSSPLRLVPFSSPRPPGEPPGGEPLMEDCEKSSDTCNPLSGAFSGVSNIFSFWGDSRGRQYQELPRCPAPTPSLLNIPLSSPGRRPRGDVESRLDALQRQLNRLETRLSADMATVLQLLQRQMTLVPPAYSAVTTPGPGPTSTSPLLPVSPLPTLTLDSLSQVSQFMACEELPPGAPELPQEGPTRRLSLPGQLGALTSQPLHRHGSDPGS
Voltage-gated inwardly rectifying potassium channel KCNH2, sequence (Q12809 whole entry): as above

`CCC(CO)=C1CN(c2nc(C(=O)Nc3cnc(C)nc3)nc3[nH]c4c(NC)cc(F)cc4c23)C1`: the MIC in the data set with Escherichia coli [1] and with Escherichia coli [2] was greater than 64 µg/mL in each case.
On to `CCC(CN)=C1CN(c2nc(Oc3cnc(C4CC4)nc3)nc3[nH]c4c(NC)cc(F)cc4c23)C1`, for which the MIC is 0.015 µg/mL (≈ 0.0316 µM) in the data set with Escherichia coli [1]; less than 8 ng/mL in data set [3]; less than 8 ng/mL in the data set on Staphylococcus aureus [5]; 0.03 µg/mL (≈ 0.0632 µM) in the data set on Escherichia coli [2]; 0.5 µg/mL (≈ 1.05 µM) in the data set with Pseudomonas aeruginosa [6]. The IC50 in data set [4] was determined as 23.4 µM. The inhibition at 2 min, 40 µM in data set [7] came out at 62%.
Turning to `CNc1cc(F)cc2c1[nH]c1nc(Oc3cnc(C)nc3)nc(N3CC/C(=C(\F)CN)C3)c12`, the MIC with Escherichia coli [1] is less than 0.06 µg/mL; in data set [3] it was less than 8 ng/mL; with Staphylococcus aureus [8] it was 8 ng/mL (≈ 0.0177 µM); with Staphylococcus aureus [5], less than 8 ng/mL; with Escherichia coli [2], 0.015 µg/mL (≈ 0.0332 µM); with Pseudomonas aeruginosa [6], 2 µg/mL (≈ 4.42 µM). For the same molecule, the half-inhibitory concentration (IC50) in data set [4] is greater than 40 µM. The inhibition at 2 min, 40 µM in [7] turned out to be 41.6%.
For `CNc1cc(F)cc2c1[nH]c1nc(Oc3cnc(C)nc3)nc(N3CC(=CC(C)O)C3)c12` (stereo not given), the MIC in the data set on Escherichia coli [1] was 0.125 µg/mL (≈ 0.287 µM); in [3], less than 8 ng/mL; in the data set with Staphylococcus aureus [5] it was less than 8 ng/mL; with Escherichia coli [2] it was 0.5 µg/mL (≈ 1.15 µM); in the data set with Pseudomonas aeruginosa [6], greater than 16 µg/mL.
For `CNc1cc(F)cc2c1[nH]c1nc(Oc3cnc(C)nc3)nc(N3CC/C(=C(/F)CN)C3)c12`, the MIC was 0.06 µg/mL (≈ 0.133 µM) in the data set on Escherichia coli [1]; less than 8 ng/mL in data set [3]; 8 ng/mL (≈ 0.0177 µM) in the data set with Staphylococcus aureus [8]; less than 8 ng/mL in the data set with Staphylococcus aureus [5]; 0.125 µg/mL (≈ 0.276 µM) in the data set with Escherichia coli [2]; 2 µg/mL (≈ 4.42 µM) in the data set on Pseudomonas aeruginosa [6].
With `CCC(CN)=C1CN(c2nc(Oc3cnc(C)nc3)nc3[nH]c4c(NC)cc(F)c(F)c4c23)C1`, the MIC is 0.5 µg/mL (≈ 1.07 µM) in the data set with Escherichia coli [1]; less than 30 ng/mL in [3]; 250 ng/mL (≈ 0.536 µM) with Staphylococcus aureus [8]; 250 ng/mL (≈ 0.536 µM) with Staphylococcus aureus [5]; 64 µg/mL (≈ 137 µM) in the data set on Escherichia coli [2]; greater than 64 µg/mL with Pseudomonas aeruginosa [6].
Take `[2H]C([2H])([2H])Nc1cc(F)cc2c1[nH]c1nc(Oc3cnc(C)nc3)nc(N3CC(=C(C)[C@H](C)N)C3)c12`: the MIC in the data set on Klebsiella pneumoniae [9] was 2 µg/mL (≈ 4.43 µM); with Acinetobacter baumannii [10], 0.5 µg/mL (≈ 1.11 µM); in the data set with Escherichia coli [11], 0.5 µg/mL (≈ 1.11 µM); with Klebsiella pneumoniae [12] it was 2 µg/mL (≈ 4.43 µM); with Acinetobacter baumannii [13], 0.5 µg/mL (≈ 1.11 µM); in the data set with Escherichia coli [14] it was 0.125 µg/mL (≈ 0.277 µM). For the same molecule, the MIC in the data set on Pseudomonas aeruginosa [15] turned out to be 2 µg/mL (≈ 4.43 µM); with Escherichia coli [16], 0.5 µg/mL (≈ 1.11 µM); in the data set on Klebsiella pneumoniae [17], 8 µg/mL (≈ 17.7 µM); with Pseudomonas aeruginosa [18], 8 µg/mL (≈ 17.7 µM).
Take `CNc1cc(F)cc2c1[nH]c1nc(Oc3cnc(C)nc3)nc(N3CC(=C(CO)C(C)C)C3)c12`: the MIC with Escherichia coli [1] is 0.125 µg/mL (≈ 0.27 µM); in [3], less than 30 ng/mL; in the data set with Staphylococcus aureus [8], less than 30 ng/mL; with Staphylococcus aureus [5], less than 8 ng/mL; with Escherichia coli [2], 0.5 µg/mL (≈ 1.08 µM); with Pseudomonas aeruginosa [6] it was no less than 64 µg/mL.
For the molecule `CCC(CN)=C1CN(c2nc(Oc3cnc(C(C)(C)O)nc3)nc3[nH]c4c(NC)cc(F)cc4c23)C1`, the MIC with Escherichia coli [1] is 0.5 µg/mL (≈ 1.02 µM); in [3], less than 8 ng/mL; in the data set with Staphylococcus aureus [5] it was less than 8 ng/mL; in the data set on Escherichia coli [2] it was 1 µg/mL (≈ 2.03 µM); with Pseudomonas aeruginosa [6], greater than 16 µg/mL.
For `CNc1cc(F)cc2c1[nH]c1nc(Oc3cnc(C)nc3)nc(N3CC(=C(Br)CN)C3)c12`, the MIC was 0.015 µg/mL (≈ 0.03 µM) with Escherichia coli [1]; less than 8 ng/mL in data set [3]; less than 8 ng/mL with Staphylococcus aureus [5]; 0.06 µg/mL (≈ 0.12 µM) with Escherichia coli [2]; 2 µg/mL (≈ 4.01 µM) in the data set on Pseudomonas aeruginosa [6].
